# High-throughput results as filed in PubChem.
# An excerpt weighted towards active compounds, which were near 3.5% of everything screened.
# MrgX1 antagonist = antagonists of human MrgX1 receptor; MRGX1-HEK293 calcium flux, Fluo-4, BAM8-22 antagonism; active compounds read low; 310,000 tested, 1.3% active; B-score at 10 µM; Q96LB2;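 active = calcium-response B-score plate-corrected more than 3 library SD below zero, starting fluorescence within 5 deviations, no agonist response on first addition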;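 also: peak minus trough fluorescence over baseline after final BAM8-22 challenge near maximal dose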
# Target sequence (Q96LB2 whole entry, looked up): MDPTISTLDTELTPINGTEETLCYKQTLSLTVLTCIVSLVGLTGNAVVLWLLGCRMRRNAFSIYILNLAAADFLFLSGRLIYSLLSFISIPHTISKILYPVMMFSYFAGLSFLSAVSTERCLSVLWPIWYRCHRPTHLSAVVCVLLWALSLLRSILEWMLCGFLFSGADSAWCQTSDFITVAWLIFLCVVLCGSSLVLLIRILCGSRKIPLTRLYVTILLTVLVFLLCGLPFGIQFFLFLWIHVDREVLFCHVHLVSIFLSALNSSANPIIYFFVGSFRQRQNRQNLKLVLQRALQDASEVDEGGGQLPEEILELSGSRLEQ
# RGS4 act = RGS4 potentiation or activation | HEK293 M3R/inducible RGS4, carbachol calcium flux Fluo4; active compounds read low | B-score at 10 µM | 310,000 tested, 0.92% active;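 active = B-score of the integrated calcium signal more than 4 SD below the library mean, with starting fluorescence not abnormally high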;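 also: negative B-score means reduced calcium response which marks RGS4 activation or potentiation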
#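 Also added: carbachol at ECmax as muscarinic agonist stimulus; Assay system: HEK293 cells with stable M3R and inducible RGS4; Timing: overnight RGS4 induction, 30 min dye load 37 °C, 20 min compound RT; Measured by: Fluo4-AM (2 µM) calcium-flux fluorescence, kinetic read.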
# RGS4 block = inhibitors of human RGS4; 310,000 tested, 0.45% active; AID 463165; B-score at 10 µM; HEK293 M3R/RGS4 inducible, Fluo-4 calcium flux; active compounds read high; triggered by carbachol at its EC20; P49798;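 active = B-score, a plate-corrected calcium signal, over three deviations above library mean, with baseline fluorescence within five deviations of library mean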;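 also: RGS4 expression induced by doxycycline in cells with stable M3 receptor; B-score is computed from the integrated fluorescence ratio over baseline after carbachol; higher B-score means a larger calcium signal and so more RGS4 inhibition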
# Target sequence (P49798 whole entry, looked up): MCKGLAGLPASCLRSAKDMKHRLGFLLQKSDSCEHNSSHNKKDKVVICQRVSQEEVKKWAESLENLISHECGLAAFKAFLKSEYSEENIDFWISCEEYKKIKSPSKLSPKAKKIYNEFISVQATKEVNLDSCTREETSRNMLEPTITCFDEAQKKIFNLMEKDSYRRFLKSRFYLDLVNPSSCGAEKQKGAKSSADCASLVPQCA
# MrgX1 agonist = agonists of human MrgX1 receptor. Q96LB2. MrgX1-HEK293 cells, Fluo-4 calcium fluorescence, agonist mode; active compounds read high. B-score at 10 µM. 310,000 tested, 0.44% active. AID 588627;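 active = calcium response B-score plate-corrected fluorescence ratio at least 3 library SD, with starting fluorescence B-score inside 5 SD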
#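 System: HEK293 cells stably expressing human MrgX1 receptor; Dosing: test compound in the initial addition of three; Schedule: overnight plating, then 30 min 37 °C plus 30 min room-temperature dye loading; Detection: kinetic calcium dye fluorescence, Fluo-4 NW; Controls: per-plate positive and negative controls for Z′ factor.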
# MrgX1 PAM = allosterically activates human MrgX1 receptor signaling; Q96LB2; MrgX1-HEK293, Fluo-4 calcium flux, FDSS; active compounds read high; B-score at 10 µM; 310,000 tested, 0.63% active; AID 588675;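 active = plate-corrected calcium response at least 3 library SD above typical, normal starting fluorescence, not activating the receptor alone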;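 also: compound read alongside a low EC10 to EC30 dose of BAM8-22 agonist; peak minus trough fluorescence over baseline measured at the second addition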
# MrgX1 PAM conf = confirmation of human MrgX1 receptor positive allosteric modulators; MrgX1-HEK293, Fluo-4 calcium fluorescence, FDSS; activation (ratio percentage), % at 10 µM; 1,200 tested, 13% active; shares compounds with MrgX1 PAM; AID 602413;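 active = ratio at least 3 SD above the weak peptide control, stable starting fluorescence, no direct agonism earlier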;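 also: compound followed by low BAM8-22 agonist challenge near EC20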
# MrgX1 antag conf = confirmation of human MrgX1 receptor antagonists. remaining BAM8-22 calcium response % of control (active compounds read low), % at 10 µM. MrgX1-HEK293, BAM8-22 calcium flux, Fluo-4; active compounds read low. shares compounds with MrgX1 antagonist. 2,300 tested, 19% active. AID 602420;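 active = remaining agonist calcium response no higher than 100% minus 3 SD of agonist-only control wells, with starting fluorescence near control levels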;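 also: agonist BAM8-22 given at a near maximal EC90 to ECmax level; peak minus minimum fluorescence divided by baseline after agonist addition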
# HEK293 Ca flux = MrgX1 antagonist counter-screen hit in parental HEK293 cells | shares compounds with MrgX1 antagonist | Fluo-4 calcium fluorescence, FDSS | fluorescence ratio F(max-min)/F0 at 10 µM | 4,000 tested, 2% active;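 active = duplicate-averaged calcium fluorescence ratio at least three times the standard deviation of buffer wells, a nonspecific response in parental cells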
# HEK293 Ca counter = activity in parental HEK293 cells without MrgX1; AID 624114; parental HEK293 calcium flux, Fluo-4 fluorescence ratio; active compounds read high; fluorescence ratio F(max-min)/F0 at 10 µM; shares compounds with MrgX1 antagonist; 4,000 tested, 0.4% active;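 active = calcium fluorescence ratio, averaged over duplicates, at least 3 SD of the buffer-well ratio, meaning a nonspecific response in receptor-free cells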;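 also: untransfected parental HEK293 lacking MrgX1 used as counterscreen for MrgX1 allosteric activators; fluorescence change taken during the second addition on a kinetic imager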
# HEK293 Ca cntr2 = MrgX1 activator counter-screen hit in parental HEK293 cells. shares compounds with MrgX1 antagonist. Fluo-4 calcium fluorescence (FDSS); active compounds read high. fluorescence ratio F(max-min)/F0 at 10 µM. 4,000 tested, 8.7% active. AID 624115;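 active = calcium fluorescence ratio at least three times the spread of buffer wells, meaning a non-specific response in parental cells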
# Active calls of the source: *; i = inactive; / = no result given.
SMILES,MrgX1 antagonist,RGS4 act,RGS4 block,MrgX1 agonist,MrgX1 PAM,MrgX1 PAM conf,HEK293 Ca flux,HEK293 Ca counter,HEK293 Ca cntr2,others
CCN(CC)C(=S)SCc1csc(CC(=O)Nc2ccccc2C)n1,i,i,i,i,9.8*,i,i,i,i,
CC(C)(C)C(=O)N1N=C(c2ccc(NS(C)(=O)=O)cc2)CC1c1cccs1 (stereo unspecified),i,i,i,i,i,/,/,/,/,
CNc1nc(Sc2ccccc2)cc(C(F)(F)F)n1,i,i,i,i,22*,i,i,i,i,
COc1ccc(CCNc2nc(-c3ccncc3)cs2)cc1OC,-5.1*,i,i,i,7.3*,i,i,i,i,MrgX1 antag conf=78%*
O=C1S/C(=C\c2ccc(N3CCOCC3)o2)C(=O)N1Cc1ccc(F)cc1,i,/,/,i,i,/,/,/,/,
Brc1cc2c(cc1CSc1ncccn1)OCO2,i,i,i,i,i,/,/,/,/,
CN1c2ccccc2Oc2nnc(Cl)cc21,i,i,i,i,i,/,/,/,/,
CC(=O)N1N=C(c2ccco2)CC1c1ccc(Cl)o1 (stereo unspecified),i,i,i,i,i,/,/,/,/,
CN(C)CCn1c(=S)[nH]c2ncccc2c1=O,i,i,i,i,13*,i,i,i,i,
Cc1ccc(S(=O)(=O)NCC(=O)N(CC2CCCO2)C(C(=O)NC2CCCCC2)C(C)C)cc1 (stereo unspecified),i,i,i,i,i,/,/,/,/,
O=C(CCC1CCN(Cc2ccccc2O)CC1)NC1CC1,i,i,i,i,8.1*,i,i,i,i,
CCCSc1cc(N2CCCC2)nc(-c2ccccc2)n1,-5.7*,i,i,i,i,/,i,i,i,MrgX1 antag conf=i
CC(C)(O)C#Cc1ccc(CN2CCN(C3CCCCC3)C(CCO)C2)cc1 (stereo unspecified),i,i,i,i,i,/,/,/,/,
Cc1cc(C)n(C(=O)CNc2ccc(C)c(C)c2)n1,i,i,i,i,8.6*,i,i,i,i,
CCOc1ccccc1NC(=O)CCS(=O)(=O)c1cccc2nonc12,i,/,/,i,7.5*,i,i,i,i,
Cc1ccc(NC(=O)CCc2nnc3ccc(N4CCC(C)CC4)nn23)nc1,-7.4*,i,i,i,i,/,i,i,i,MrgX1 antag conf=i
COc1cccc(CNc2ccc([N+](=O)[O-])cc2Cl)c1O,i,i,i,i,25*,13%*,i,i,i,
CC(C)(CO)NCC(O)COc1ccc2c(c1)CCC2 (stereo unspecified),i,i,i,i,i,/,/,/,/,
O=C(NCCc1csc(-c2cccnc2)n1)c1cccc(Cl)c1,i,i,i,i,9.6*,i,i,i,i,
CCNc1nc(NCC)nc(N(C)/N=C/c2ccco2)n1,i,i,i,i,i,/,/,/,/,
O=C(CCC1CCN(Cc2ccccc2Cl)CC1)NC1CC1,i,i,i,i,i,/,/,/,/,
COc1ccccc1NC(=O)c1ccccc1NS(=O)(=O)c1cccs1,i,i,i,i,54*,29%*,i,i,i,
CC1=C(O)C(=O)OC1c1c(Cl)cccc1Cl (stereo unspecified),i,i,i,i,i,/,/,/,/,
CCN(CC)S(=O)(=O)c1cccc(NC(=O)COC(=O)C2CC3C=CC2C3)c1 (stereo unspecified),i,i,i,i,6.5*,i,i,i,i,
c1ccc(-c2nc3nc4ccccc4nc3n2CC2CCCO2)cc1 (stereo unspecified),i,i,i,i,7*,i,i,i,i,
SMILES,MrgX1 antagonist,RGS4 act,RGS4 block,MrgX1 agonist,MrgX1 PAM,MrgX1 PAM conf,HEK293 Ca flux,HEK293 Ca counter,HEK293 Ca cntr2,others
O=C(CCl)Nc1cccc(S(=O)(=O)NC2=NCCC2)c1,i,i,i,i,7.9*,i,i,i,i,
COCc1cc(Sc2ccc(Cl)cc2)nc(-c2ccccc2)n1,i,i,i,i,14*,i,i,i,i,
CC(=Nc1ccc(C)cc1)c1sc2ccccc2c1O,i,i,i,i,i,/,/,/,/,
Oc1[nH]c2ccc(Br)cc2c1N=Nc1ccc(C(F)(F)F)cn1,i,i,i,i,i,/,/,/,/,
COc1ccc2c(c1)C(c1ccccc1)NC(=O)C2 (stereo unspecified),i,i,i,i,i,/,/,/,/,
O=C(Nc1ccc(F)c(Cl)c1)N1CCCC1,i,i,i,i,13*,i,i,i,i,
Cc1n[nH]c(C)c1Cc1c(F)cccc1Cl,i,i,i,i,25*,16%*,i,i,i,
OC(CCN1CCCCC1)(c1ccccc1)C1C[C@@H]2C=C[C@H]1C2 (stereo partly specified),i,/,/,i,6.5*,i,i,i,i,
C/C(=C\C(=O)c1ccccc1)NCc1ccc(F)cc1,i,i,i,i,7.4*,i,i,i,i,
CCOc1ccc(CNC(=S)Nc2ccccc2)cc1Cl,i,i,i,i,i,/,/,/,/,
COc1c(Cl)cccc1-c1cn2ccc(C)cc2n1,i,i,i,i,15*,i,i,i,i,
C=CCc1c(C)nc(SC)nc1Nc1ccc(C(C)=O)cc1,i,i,i,i,7*,i,i,i,i,
COc1ccc(Oc2nc(C)nc3c2oc2ccccc23)cc1,i,i,i,i,14*,27%*,i,i,i,
CCOC(=O)C(NC(=O)N(C)C)(Nc1sc(C)c(CC)c1C#N)C(F)(F)F (stereo unspecified),i,i,i,i,i,/,/,/,/,
